Calls of active or inactive are those of the source. The calls are words filed in the database; no cut-off is given here.
Columns and labels:
[1] = biological target: T1, 1-deoxy-D-xylulose 5-phosphate reductoisomerase (Escherichia coli K-12, UniProt P45568); assay: Inhibition of His-tagged Escherichia coli DXR pre-incubated for 2 mins before reaction initiation in presence of 160 uM NADPH in absence of 0.01% Triton X100
T1 sequence (P45568 whole entry): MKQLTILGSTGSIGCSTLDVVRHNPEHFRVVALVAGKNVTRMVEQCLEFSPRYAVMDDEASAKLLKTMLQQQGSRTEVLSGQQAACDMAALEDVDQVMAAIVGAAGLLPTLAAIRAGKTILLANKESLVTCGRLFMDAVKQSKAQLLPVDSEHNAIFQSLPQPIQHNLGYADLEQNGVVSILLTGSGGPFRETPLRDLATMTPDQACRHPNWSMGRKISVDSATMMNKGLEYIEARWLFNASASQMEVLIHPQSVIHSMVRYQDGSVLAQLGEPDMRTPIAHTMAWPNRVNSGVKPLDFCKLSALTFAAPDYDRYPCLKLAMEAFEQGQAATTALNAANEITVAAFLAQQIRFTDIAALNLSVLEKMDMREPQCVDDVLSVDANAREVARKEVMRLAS

[2] = biological target: T1, 1-deoxy-D-xylulose 5-phosphate reductoisomerase; assay: Inhibition of His-tagged Escherichia coli DXR pre-incubated for 2 mins before reaction initiation in presence of 160 uM NADPH in presence of 0.01% Triton X100
Method in brief: (§1)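 His-tagged E. coli DXR at 37 °C in 50 mM Tris/HCl pH 7.5 with 3 mM MgCl2 and 2 mM DTT. Enzyme preincubated 2 min with inhibitor and 480 µM DXP, then started with NADPH (160 µM final). Run with or without 0.01% Triton X100. Final DMSO 0.4% (v/v). IC50 taken from % residual activity vs log[inhibitor]; otherwise % inhibition at 20 µM.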

[3] = biological target: T2, 1-deoxy-D-xylulose 5-phosphate reductoisomerase (Escherichia coli K-12) (UniProt P45568); assay: Inhibition of His-tagged Escherichia coli DXR at 6 uM pre-incubated for 2 mins before reaction initiation in absence of 160 uM NADPH
T2 sequence (whole entry): T1 sequence (P45568 whole entry)
Method in brief: (§2)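 H-DXR in 50 mM Tris/HCl pH 7.5, 3 mM MgCl2, 2 mM DTT, 37 °C. Enzyme preincubated 2 min with inhibitor at 6 µM, with or without NADPH (160 µM). Reaction started by DXP (480 µM final) to measure residual activity.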

[4] = biological target: T2, 1-deoxy-D-xylulose 5-phosphate reductoisomerase (Escherichia coli K-12); assay: Inhibition of His-tagged Escherichia coli DXR at 6 uM pre-incubated for 2 mins before reaction initiation in presence of 160 uM NADPH; method in brief: as §2
Malate dehydrogenase [5] = biological target: T3, Malate dehydrogenase (Thermus thermophilus, UniProt P10584); assay: Inhibition of Thermus flavus MDH pre-incubated for 4 mins before reaction initiation in presence of OAA and NAPH in absence of 0.01% Triton X100 by UV-Vis spectrophotometry
T3 sequence (P10584 whole entry): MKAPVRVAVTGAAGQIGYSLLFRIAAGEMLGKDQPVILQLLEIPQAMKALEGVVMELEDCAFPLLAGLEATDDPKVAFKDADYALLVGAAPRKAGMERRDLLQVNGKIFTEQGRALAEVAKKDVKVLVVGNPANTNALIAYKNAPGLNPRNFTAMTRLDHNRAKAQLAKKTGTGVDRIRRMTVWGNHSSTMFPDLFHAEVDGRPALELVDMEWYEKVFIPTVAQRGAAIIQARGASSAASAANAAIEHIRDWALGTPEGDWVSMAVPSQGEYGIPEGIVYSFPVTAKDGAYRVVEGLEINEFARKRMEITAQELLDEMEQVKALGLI
Method in brief: (§3)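 MDH in 50 mM Tris/HCl pH 7.5 at 37 °C. Preincubated 4 min with inhibitor, with or without 0.01% (w/v) Triton X100. Reaction started by successive addition of oxaloacetate (250 µM final) and NADH (160 µM final). Initial rates followed as A340 decrease. At least duplicate; 0.4% DMSO final.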

[6] = biological target: T4, Malate dehydrogenase (Thermus thermophilus) (UniProt P10584); assay: Inhibition of Thermus flavus MDH at 50 uM pre-incubated for 4 mins before reaction initiation in presence of OAA and NAPH in presence of 0.01% Triton X100 by UV-Vis spectrophotometry; method in brief: as §3
T4 sequence (whole entry): T3 sequence (P10584 whole entry)

Escherichia coli [7] = assay: Antimicrobial activity against Escherichia coli XL1 Blue at 400 nmol/4 uL by paper disc diffusion method; type: functional
Method in brief: (§4)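 Paper disc diffusion on E. coli XL1 Blue. Discs impregnated with compound dissolved in DMSO (4 µL): 400 nmol in the initial screen, then 200 to 800 nmol. Read-out is the diameter of the growth inhibition zone (mm).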

Escherichia coli [8] = assay: Antimicrobial activity against Escherichia coli XL1 Blue at 800 nmol/4 uL by paper disc diffusion method; type: functional; method in brief: as §4
[9] = Lipophilicity, log P of the compound; type: physicochemical; details: octanol/water
[10] = biological target: T2, 1-deoxy-D-xylulose 5-phosphate reductoisomerase (Escherichia coli K-12); details: 1 to 8 uM
[11] = biological target: T4, Malate dehydrogenase (Thermus thermophilus); assay: Inhibition of Thermus flavus MDH at 10 uM pre-incubated for 4 mins before reaction initiation in presence of OAA and NAPH in presence of 0.01% Triton X100 by UV-Vis spectrophotometry; method in brief: as §3
[12] = biological target: T2, 1-deoxy-D-xylulose 5-phosphate reductoisomerase (Escherichia coli K-12); assay: Inhibition of His-tagged Escherichia coli DXR at 20 uM pre-incubated for 2 mins before reaction initiation in presence of 160 uM NADPH in presence of 0.01% Triton X100; method in brief: as §1
[13] = biological target: T2, 1-deoxy-D-xylulose 5-phosphate reductoisomerase (Escherichia coli K-12); assay: Inhibition of His-tagged Escherichia coli DXR at 10 uM pre-incubated for 2 mins before reaction initiation in presence of 160 uM NADPH
[14] = biological target: T2, 1-deoxy-D-xylulose 5-phosphate reductoisomerase (Escherichia coli K-12); details: 10 uM
Malate dehydrogenase [15] = biological target: T3, Malate dehydrogenase; assay: Inhibition of Thermus flavus MDH pre-incubated for 4 mins before reaction initiation in presence of OAA and NAPH in presence of 0.01% Triton X100 by UV-Vis spectrophotometry; method in brief: as §3
[16] = biological target: T1, 1-deoxy-D-xylulose 5-phosphate reductoisomerase
[17] = biological target: T2, 1-deoxy-D-xylulose 5-phosphate reductoisomerase (Escherichia coli K-12); assay: Inhibition of His-tagged Escherichia coli DXR at 20 uM pre-incubated for 2 mins before reaction initiation in presence of 160 uM NADPH in absence of 0.01% Triton X100; method in brief: as §1
[18] = biological target: T4, Malate dehydrogenase (Thermus thermophilus); assay: Inhibition of Thermus flavus MDH at 50 uM pre-incubated for 4 mins before reaction initiation in presence of OAA and NAPH in absence of 0.01% Triton X100 by UV-Vis spectrophotometry; method in brief: as §3

| IC50 [1] [µM] | inhibition [3] [%] | inhibition [4] [%] | IC50 (Malate dehydrogenase [5]) [µM] | inhibition [6] [%] | inhibition [11] [%] | inhibition [12] [%] | Compound | also measured |
| --- | --- | --- | --- | --- | --- | --- | --- | --- |
| 3.8 | 70 | 29 | 3.4 | 53 | – | – | O=C(CN1C(=O)/C(=C/c2ccc(O)c(O)c2)SC1=S)NO | IC50 [2]: 6.1 µM; inhibition zone (IZ) (Escherichia coli [7]): 14 mm; inhibition zone (IZ) (Escherichia coli [8]): 20 mm; logP [9]: 1.8; inhibition [10]: Active |
| 3.2 | 64 | 41 | 0.5 | < 5 | – | < 5 | O=C(CN1C(=O)/C(=C/c2ccc(O)c(O)c2)SC1=S)Nc1ccc(Oc2ccc(Cl)cc2)cc1 | – |
| 4.1 | 38 | 30 | 0.4 | < 5 | – | 10 | Cc1ccc(Oc2ccc(NC(=O)CN3C(=O)/C(=C/c4ccc(O)c(O)c4)SC3=S)cc2)cc1 | inhibition [13]: 53%; inhibition [14]: < 5% |
| 3.1 | 61 | 41 | 4.7 | – | – | – | O=C(O)CN1C(=O)/C(=C/c2ccc(O)c(O)c2)SC1=S | IC50 [2]: 4.4 µM; IC50 (Malate dehydrogenase [15]): 15 µM; logP [9]: 1; Ki [16]: 7.7 µM; alphaKi [10]: 3 µM |

The next lines start with the compound.

| Compound | IC50 [1] [µM] | inhibition [3] [%] | inhibition [4] [%] | IC50 (Malate dehydrogenase [5]) [µM] | inhibition [6] [%] | inhibition [11] [%] | inhibition [12] [%] | also measured |
| --- | --- | --- | --- | --- | --- | --- | --- | --- |
| O=C(CN1C(=O)/C(=C/c2ccc(O)cc2O)SC1=S)Nc1ccc(Oc2ccc(Cl)cc2)cc1 | 58 | – | – | 1.3 | – | < 5 | – | – |
| Cc1ccc(Oc2ccc(NC(=O)CN3C(=O)/C(=C/c4cccc(O)c4O)SC3=S)cc2)cc1 | 3.6 | 60 | 38 | 1 | – | < 5 | < 5 | – |
| O=C(CN1C(=O)/C(=C/c2cccc(O)c2O)SC1=S)Nc1ccc(Oc2ccc(Cl)cc2)cc1 | 3.3 | 63 | 43 | 0.7 | – | < 5 | < 5 | – |
| O=C(O)CN1C(=O)/C(=C/c2ccccc2)SC1=S | – | – | – | – | – | – | – | inhibition [17]: < 5%; inhibition [18]: < 5% |
